This is a sample that favours compounds with a hit; in the whole collection about 0.6% have one here.
Efflux pump mplx: antifungal efflux pump inhibition, Nile Red retention; S. cerevisiae Candida pump triplex; inhibition, % at 10 µM; hit rate 0.44% among 330,000;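 active = plate passing quality check with inhibition over a set limit, or well fluorescence over plate mean plus 4 SD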;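 also: Nile Red retained in pooled yeast measured as flow cytometry median fluorescence; higher means more Nile Red kept so more efflux inhibition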
GSK3beta inhib: blocks human GSK3beta kinase activity; GST-GSK3beta kinase, ADP-Glo luminescence, 60 min; stronger effect = lower value; activity score (negative = inhibition), % at 10 µM; hit rate 0.038% among 300,000; AID 2097; P49841;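 active = more than half of replicate wells score below -50%, meaning over 50% inhibition versus plate controls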
Target sequence (P49841 whole entry, looked up): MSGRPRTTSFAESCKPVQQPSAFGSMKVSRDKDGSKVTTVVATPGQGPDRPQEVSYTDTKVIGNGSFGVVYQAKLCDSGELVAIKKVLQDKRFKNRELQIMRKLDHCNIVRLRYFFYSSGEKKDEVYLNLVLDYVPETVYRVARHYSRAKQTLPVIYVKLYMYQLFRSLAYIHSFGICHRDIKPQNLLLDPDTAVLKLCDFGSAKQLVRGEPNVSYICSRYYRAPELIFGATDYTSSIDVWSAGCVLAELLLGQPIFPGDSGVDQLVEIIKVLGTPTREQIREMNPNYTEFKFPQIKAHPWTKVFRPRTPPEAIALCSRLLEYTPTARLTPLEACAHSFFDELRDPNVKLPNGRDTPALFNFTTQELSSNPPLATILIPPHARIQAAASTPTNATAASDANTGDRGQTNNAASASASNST
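test system = GST-tagged human GSK3beta kinase, cell-free | reagent = 25 µM ATP with peptide substrate | dosing = one dose of 10 µM per compound | schedule = 60 min reaction, RT | detection = luminescent ADP-Glo measurement of ADP formed | control set = DMSO neutral wells and GW8510 at 20 µM as positive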
PolyA inhibitor: blocks polyadenylation in yeast reporter cells; S. cerevisiae SKY197-pL101 polyadenylation reporter, beta-gal luminescence; efflux-impaired pdr1/pdr3 knockout yeast; score 100 = 6 SD above DMSO; activity score, % at 12 µM; hit rate 0.02% among 300,000; AID 1875;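 active = lowest replicate activity score at least 50, where 100 means six control SD above control mean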;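 also: yeast exposed to compound for 9 h at 30 °C; higher score means more reporter readthrough which indicates perturbed polyadenylation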
STK33 kinase inh: human STK33 kinase inhibition; Q9BYT3; purified STK33, MBP phosphorylation, ADP-Glo luminescence; inhibition, % at 10 µM; hit rate 0.073% among 320,000;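 active = inhibition at or above 25%, using the most active replicate where run in duplicate; inactive = inhibition below 25%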
GSK3A inh: human GSK-3 alpha kinase inhibition | P49840 | ADP-Glo luminescence, 60 min | inhibition, % at 10 µM | hit rate 0.1% among 320,000 | AID 2650;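 active = more than half of replicates show inhibition above 20%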;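 also: GST-tagged GSK-3 alpha with peptide substrate and 25 µM ATP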
Yeast cmpd fluor: compound fluorescence in yeast efflux pump counter-screen; shares compounds with Efflux pump mplx; S. cerevisiae AD/pABC3, flow cytometry; fluorescence ratio to DMSO, % at 10 µM; hit rate 4% among 1,700;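 active = fluorescence ratio to DMSO above its plate's cutoff, the plate mean ratio plus 5 SD, cut at about 210% in these data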;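 also: unstained yeast with no Nile Red so the signal is compound autofluorescence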
Mdr1 pump inh: blocks the Candida albicans Mdr1 efflux pump in yeast | S. cerevisiae AD/CaMDR1, Nile Red efflux, flow cytometry | shares compounds with Efflux pump mplx | AID 588518 | hit rate 1% among 1,700 | inhibition, % at 10 µM; in the data active = inhibition above about 26%;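 also: higher means more Nile Red retained so more efflux inhibition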
Cdr2 pump inh: inhibitors of Candida albicans Cdr2 efflux pump; shares compounds with Efflux pump mplx; S. cerevisiae AD/CaCDR2, Nile Red retention, flow cytometry; Nile Red retention ratio vs DMSO, % at 10 µM; hit rate 4% among 1,700; AID 588520; in the data active = Nile Red retention ratio vs DMSO above about 190%;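 also: higher ratio means more blocking of Cdr2 efflux of the dye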
CaCdr1 efflux inh: Candida Cdr1 efflux pump inhibition; shares compounds with Efflux pump mplx; AID 588522; inhibition, % at 10 µM; hit rate 1% among 1,700; S. cerevisiae AD/CaCDR1, Nile Red efflux, flow cytometry;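 active = inhibition above the screen-wide mean plus twice its standard deviation, cut at about 32% in these data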
Hits are given with their value; – = inactive; · = no result shown.

SMILES	Efflux pump mplx	GSK3beta inhib	PolyA inhibitor	STK33 kinase inh	GSK3A inh	Yeast cmpd fluor	Mdr1 pump inh	Cdr2 pump inh	CaCdr1 efflux inh
CCCCC(=O)OCC(=O)c1[nH]c(C)c(C(C)=O)c1C	–	–	–	–	–	·	·	·	·
CCOC(=O)c1sc2nc3c(SCC(=O)O)cc(C(=O)c4cc(F)ccc4O)cn3c(=O)c2c1C	–	–	–	–	–	·	·	·	·
Oc1ccc2ccccc2c1N=Nc1ccccc1F	–	–	–	–	–	·	·	·	·
NS(=O)(=O)c1ccc(NC(=S)N2CCN(c3ccccc3)CC2)cc1	3.6	–	–	–	–	–	–	–	–
CCOc1ccc(NC(=O)CC(c2ccccc2)c2ccc(F)cc2)cc1 (stereo not drawn)	–	–	–	–	–	·	·	·	·
COc1cccc(-c2sc3ccccc3c2-c2ccc(OCCN(C)C)cc2)c1	–	·	·	–	–	·	·	·	·
CCOc1ccc(CNC(=O)C(C)n2nc(C)c3c(C)n(-c4ccccc4)nc3c2=O)cc1 (stereo not drawn)	–	–	–	–	–	·	·	·	·
O=C(CSc1c(F)c(F)cc(F)c1F)Nc1ccc(C2SCCS2)cc1	–	–	–	–	–	·	·	·	·
CCCOc1cc(N(CC)CC)ccc1/C=C(/C#N)c1nc2ccc(C)cc2[nH]1	0.7	–	–	–	–	241.4	–	–	–
CC1CCN(Cc2c(C(=O)N/N=C/c3ccc(C(C)(C)C)cc3)nnn2-c2nonc2N)CC1	–	–	–	–	–	·	·	·	·
CC(C)(C)c1ccc(S(=O)(=O)N2CCSC2)cc1	–	–	–	–	–	·	·	·	·
CSCCC(NC(=O)c1ccccc1Cl)C(=O)N1CCN(C(C)=O)CC1 (stereo not drawn)	–	·	·	–	–	·	·	·	·
O/N=C/c1ccc(-c2cc(Cl)ccc2Cl)o1	11.4	–	–	–	–	–	–	–	–
O=C(N/N=C/c1c(Cl)cccc1Cl)c1n[nH]c2c1CCCC2	–	–	–	–	–	·	·	·	·
CCN(CC(=O)NCC(=O)Nc1ccc(Br)cc1C)Cc1ccccc1	–	–	–	–	–	·	·	·	·
O=C(Nc1nnc(-c2ccco2)o1)c1ccc([N+](=O)[O-])s1	–	–	–	–	–	·	·	·	·
Fc1ccc(-n2cc(-c3ccccc3)c3c(NN4CCOCC4)ncnc32)cc1	–	–	–	–	–	·	·	·	·
O=C(O)c1ccc(N2C(=O)/C(=C/C=C/c3ccccc3)SC2=S)cc1	–	–	–	–	–	·	·	·	·
O=C(Nc1cccc(-n2cnnn2)c1)c1cnccc1Cl	–	–	–	–	–	·	·	·	·
O=C(OCC(=O)c1ccccc1Cl)c1cnccn1	14	–	–	–	–	–	–	–	–
COc1cccc(CNC(=O)Cn2ncc3c(=O)oc4ccccc4c32)c1	–	–	–	–	–	·	·	·	·
CCOCCCNC(=O)/C(C#N)=C/c1ccc([N+](=O)[O-])o1	0.9	–	–	–	–	–	–	–	–
O=Cc1ccc(-n2cncn2)cc1	1.0	–	–	–	–	–	–	–	–
CCOc1ccc(CNC(=O)C2CCCN(S(=O)(=O)N3CC(C)CC(C)C3)C2)cc1OC (stereo not drawn)	–	–	–	–	–	·	·	·	·
O=c1[nH]c(C2CCN(S(=O)(=O)c3cccc(C(F)(F)F)c3)CC2)nc2c1nnn2Cc1cccc(F)c1	–	–	–	–	–	·	·	·	·
Cn1c(=O)c(=O)n(C)c2cc(S(=O)(=O)N3CCc4ccccc43)ccc21	0.8	–	–	–	–	–	–	–	–
O=C(C[n+]1cc(-c2ccc(Cl)c(Cl)c2)n2c1CCC2)OCc1ccccc1	6.4	–	–	–	–	–	–	–	–
CC(NC(=O)/C=C/c1ccco1)c1nc2ccccc2n1Cc1c(Cl)cccc1Cl (stereo not drawn)	11	–	–	–	–	–	–	–	–
Cc1ccc(-n2nc3cc(C)c(N)cc3n2)cc1	–	–	–	–	–	·	·	·	·
